# Source: PubChem BioAssay
# Calls of active or inactive are those of the source.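 How the source made its calls, unless noted: active means viability at or below 10% of carrier control in both of two separate runs; inconclusive means viability at or below 10% in only one of the two runs; inactive means the rest.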
# Key:
# [1] = reduced viability of SK-BR-3 breast cancer cells – cell-based, 24 h, human, pilot screen (AID 572); conditions: SK-BR-3 viability, CellTiter-Glo luminescence, at 10 µM, stronger effect = lower value;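 further: compound exposure lasted between 18 and 24 h rather than exactly 24 h; 100% = carrier-treated control wells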
# [2] = HUVEC growth inhibition – cell-based, human, primary screen (AID 575;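 active means viability at or below 30% in both replicate assays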;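 further: 100% = median of untreated cell wells with 0.1% DMSO on each plate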); conditions: HUVEC proliferation, CellTiter-Glo luminescence, 72 h; at 10 µM; stronger effect = lower value
# Method in brief: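 Test system: HUVEC primary cells. Quantity: 1250 endothelial cells in each well. Dosing: single-point 10 µM, DMSO 0.1% final. Incubation: 72 h treatment at 37 °C. Measured by: CTG luminescence. Control set: DMSO cell controls and MePR drug controls. Plate: collagen-coated 384-well format.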
# [3] = H69AR cell proliferation blockers – human, duplicate replicates, primary screen (AID 580;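 active means viability at or under a set limit in both replicates, limit being median viability minus 3 SD, cut at about 48% in these data, passing the limit was not always enough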;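 further: 100% = mean luminescence of untreated wells and 0% = no signal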); conditions: H69AR lung tumor cells viability, ATP luminescence, 72 h; at 10 µM; stronger effect = lower value
# [4] = MRP1 drug-resistance reversers in H69AR cells – cell-based, doxorubicin co-treatment, pilot screen (AID 601;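 active means viability loss from added drug above about 55%, and viability with drug at most 40%, in both replicates, limit read from the data, passing the limit was not always enough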); conditions: CellTiter-Glo, 72 h, at 10 µM; for differential viability (reversal): stronger effect = higher value
# [5] = yeast transport mutant growth inhibition pilot in 384-well plates, post-Golgi transport modulator project (AID 636; in the data active means inhibition above about 31%); conditions: absorbance 615 nm, about 18 h, stronger effect = higher value
# [6] = growth suppression of yeast trafficking mutant, preliminary HTS, modulators of trafficking downstream of Golgi apparatus project, 1536-format plate, OD 615 nm (AID 637; in the data active means inhibition above about 30%); conditions: yeast transport mutant growth, absorbance 615 nm, 18 h; stronger effect = higher value
# [7] = H69AR cells + 2 uM doxorubicin, measured here: viability with 2 uM doxorubicin, stronger effect = lower value
# [8] = H69AR cells, compound alone cytotoxicity
Compound,viability [1],viability [2],viability [3],differential viability (reversal) ([4]; H69AR cells + 2 uM doxorubicin),"viability [4, 7] [%]","viability [4, 8] [%]",inhibition [5],inhibition [6]
COc1ccc(-c2ccc(-c3noc(-c4ccccc4)n3)c(OC)n2)cc1,103% (inactive),68.3% (inactive),88% (inactive),3.25% (inactive),84.7,88,-8.51% (inactive),-10.2% (inactive)
O=C1C(Cl)=C(NCC2CCCO2)C(=O)N1CCc1ccccc1 (stereo not drawn),75% (inactive),111% (inactive),87.4% (inactive),8.39% (inactive),79,87.4,-0.82% (inactive),-4.03% (inactive)
Cc1ccc2c(c1C)NC(C(=O)O)C1CC=CC21 (stereo not drawn),91% (inactive),98.1% (inactive),98.2% (inactive),1.46% (inactive),96.7,98.2,-1.73% (inactive),-1.09% (inactive)
CCCCC[C@H](O)/C=C/C1=C(CCCCCCC(=O)O)C(=O)CC1,109% (inactive),75.2% (inactive),92.5% (inactive),-9.49% (inactive),102,92.5,-0.26% (inactive),-1.17% (inactive)
COc1cccc(NC(=O)COC(=O)c2cccnc2)c1,91% (inactive),83.9% (inactive),91.1% (inactive),5.84% (inactive),85.3,91.1,-4.93% (inactive),4.35% (inactive)
Cc1ccc(C)c(NS(=O)(=O)c2ccc(NC(=O)c3ccco3)cc2)c1,72% (inactive),78.5% (inactive),90.5% (inactive),-5.62% (inactive),96.1,90.5,-8.92% (inactive),-6.91% (inactive)
Nc1nc(-c2ccc(Br)s2)c(Br)s1,100% (inactive),61.3% (inactive),94.3% (inactive),9.83% (inactive),84.5,94.3,2.6% (inactive),-0.16% (inactive)
Cc1c(C(=O)N2CCN(c3ccccc3)CC2)sc2ncnc(N3CCN(c4ccccc4)CC3)c12,88% (inactive),82.5% (inactive),93% (inactive),-4.17% (inactive),97.2,93,0.13% (inactive),-4.59% (inactive)
CCOc1ccc(-c2cc(C(=O)N3CCN(c4ccccn4)CC3)c3ccccc3n2)cc1,127% (inactive),43.5% (inactive),12.5% (active),-66.7% (inactive),79.2,12.5,0.13% (inactive),-0.49% (inactive)
Cc1cc(C)n(C(=O)C23CC4CC(CC(C4)C2)C3)n1,106% (inactive),85.9% (inactive),99.3% (inactive),3.23% (inactive),96.1,99.3,-8.36% (inactive),-5.32% (inactive)
O=C(c1ccccc1-c1nc(-c2ccccc2)no1)N1CCCC1,105% (inactive),120% (inactive),90.9% (inactive),9.27% (inactive),81.6,90.9,-5.07% (inactive),-3.23% (inactive)
C[C@@H]1CCC[C@H](C)N1NC(=O)c1ccc(Cl)c(S(N)(=O)=O)c1,100% (inactive),88.5% (inactive),99.7% (inactive),7.9% (inactive),91.8,99.7,0.39% (inactive),-6.5% (inactive)
Cc1c(C(=O)NCc2ccccn2)sc2nc(-c3ccc(F)cc3)cn12,119% (inactive),89.4% (inactive),95.4% (inactive),13.1% (inactive),82.3,95.4,-3.12% (inactive),3.77% (inactive)
CC1(C)S[C@@H]2[C@H](NC(=O)[C@H](C(=O)O)c3ccsc3)C(=O)N2[C@H]1C(=O)O,105% (inactive),91.5% (inactive),102% (inactive),2.32% (inactive),99.3,102,-0.26% (inactive),-0.17% (inactive)
N#CC1=C(N)Oc2c(ccc3cccnc23)C1c1cccnc1 (stereo not drawn),111% (inactive),60% (inactive),15.1% (active),-10.9% (inactive),26,15.1,-7.53% (inactive),5% (inactive)
Cc1cc(=O)c2n(Cc3ccccc3Cl)nc[n+]2[nH]1,115% (inactive),100% (inactive),97.1% (inactive),8.77% (inactive),88.3,97.1,-4.4% (inactive),0% (inactive)
CCc1ccc(NC(=O)CS(=O)CC(=O)NC(C)CCc2ccco2)cc1 (stereo not drawn),120% (inactive),93.1% (inactive),106% (inactive),11.5% (inactive),94.3,106,-1.56% (inactive),-4.59% (inactive)
c1ccc(OCCCn2nnc(-c3ccncc3)n2)cc1,109% (inactive),108% (inactive),95.8% (inactive),-1.02% (inactive),96.8,95.8,-5.21% (inactive),4.73% (inactive)

Compound,viability [1],viability [2],viability [3],differential viability (reversal) ([4]; H69AR cells + 2 uM doxorubicin),"viability [4, 7] [%]","viability [4, 8] [%]",inhibition [5],inhibition [6]
CCOC(=O)c1c(N)c(C#N)nn1-c1ccccc1C(=O)OC,96% (inactive),109% (inactive),92.3% (inactive),6.05% (inactive),86.2,92.3,-5.87% (inactive),0.73% (inactive)
CC1(C)SC2[C@H](NC(=O)C(NC(=O)N3CCNC3=O)c3ccccc3)C(=O)N2C1C(=O)O (stereo partly drawn),107% (inactive),80.2% (inactive),95.3% (inactive),1.74% (inactive),93.6,95.3,0.26% (inactive),2.67% (inactive)
COc1ccc(C(=O)NC(=O)CSc2nnc(-c3ccco3)n2-c2ccccc2)cc1,90% (inactive),109% (inactive),105% (inactive),16.3% (inactive),88.7,105,-7.3% (inactive),-0.55% (inactive)
O=C(CN1CCN(c2ccc(F)cc2)CC1)OCc1ccccc1,95% (inactive),105% (inactive),92.6% (inactive),7.9% (inactive),84.7,92.6,-4.4% (inactive),3.64% (inactive)
CC(C)OC(=O)c1cc(NC(=O)C2C3CCC(O3)C2C(=O)O)cc(C(=O)OC(C)C)c1 (stereo not drawn),106% (inactive),88.1% (inactive),92.9% (inactive),3.01% (inactive),89.9,92.9,-7.81% (inactive),-1.09% (inactive)
CC1Oc2ccccc2N(Cc2ccccc2Cl)C1=O (stereo not drawn),77% (inactive),110% (inactive),89.1% (inactive),11.3% (inactive),77.8,89.1,-5.34% (inactive),2% (inactive)
Cc1ccc2nc(C3CCN(CC(=O)N4CCCCCC4)CC3)[nH]c2c1,84% (inactive),108% (inactive),96.3% (inactive),-10.6% (inactive),107,96.3,-1.1% (inactive),0.73% (inactive)
CCC(=O)Nc1ccc(NC(=O)c2ccccn2)cn1,87% (inactive),103% (inactive),98.2% (inactive),13.6% (inactive),84.6,98.2,-5.47% (inactive),-8% (inactive)
Cc1ccc(S(=O)(=O)NCC(=O)OCC(=O)Nc2ncc(Cl)cc2Cl)cc1,82% (inactive),91.2% (inactive),99.6% (inactive),-16.6% (inactive),116,99.6,-5.21% (inactive),1.45% (inactive)
Cc1ccccc1Nc1nc(N)nc(CSCc2c(C)noc2C)n1,88% (inactive),101% (inactive),96.4% (inactive),-1.78% (inactive),98.2,96.4,3.51% (inactive),3.09% (inactive)
Clc1ccc(-n2nnnc2Sc2ncnc3sccc23)cc1,123% (inactive),5.51% (active),1.29% (active),-0.27% (inactive),1.56,1.29,20.6% (inactive),65.5% (active)
CCOC(=O)C1CSC(CC(=O)Nc2ccc(Cl)cc2)C(=O)N1 (stereo not drawn),86% (inactive),111% (inactive),103% (inactive),11.6% (inactive),91.4,103,0% (inactive),-3.64% (inactive)
Cc1cc(C(=O)Nc2c(F)cc(F)cc2Br)no1,99% (inactive),91.9% (inactive),98.2% (inactive),-0.16% (inactive),98.4,98.2,-6.16% (inactive),4.03% (inactive)
CCOc1ccc(N2CC(C(=O)NCCc3ccc(OC)c(OC)c3)CC2=O)cc1 (stereo not drawn),108% (inactive),97.6% (inactive),94.5% (inactive),3.03% (inactive),91.4,94.5,-11% (inactive),2.26% (inactive)
O=C(NCC1CCCO1)c1ccc(C(=O)NCC2CCCO2)cc1 (stereo not drawn),97% (inactive),108% (inactive),113% (inactive),11.3% (inactive),101,113,-6.76% (inactive),-4% (inactive)
COc1ccc(-c2noc(CSc3nc4ccccc4c(=O)n3-c3ccccc3)n2)cc1OC,69% (inactive),110% (inactive),87.1% (inactive),6.39% (inactive),80.7,87.1,-9.04% (inactive),-0.55% (inactive)
O=C(c1ccco1)N1CCN(CC2CC3C=CC2C3)CC1 (stereo not drawn),91% (inactive),110% (inactive),95.8% (inactive),5.7% (inactive),90.1,95.8,-1.43% (inactive),-2.13% (inactive)
COc1ccc(CN(CC(=O)NCC2CCCO2)C(=O)CCC(=O)Nc2cc(C)on2)cc1 (stereo not drawn),77% (inactive),95.1% (inactive),89.4% (inactive),-4.07% (inactive),93.4,89.4,4.53% (inactive),9.27% (inactive)
